Measurements as given in ChEMBL document CHEMBL5055634 (J Med Chem, 2021).
Active and inactive are the calls of the source. The calls are words filed in the database; no cut-off is given here.

Assays:
[1] = tested on: Pseudomonas aeruginosa PAO1; test: Binding affinity to Pseudomonas aeruginosa PA01 cell wall at 10 uM incubated for 1 hr in dark
Summary of the method: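 Indirect cell-binding assay. Pelleted overnight PAO1 cells were resuspended and diluted 10-fold in PBS, then given compound at 10 μM for 1 h at 37 °C in the dark. After centrifugation, the supernatant visible spectrum (380–700 nm) was compared with the spectrum of each compound alone; a drop in absorbance indicates binding.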

Pseudomonas aeruginosa [2] = test: Antimicrobial activity against Pseudomonas aeruginosa PA01 assessed as inhibition of microbial growth measured after 24 hrs by broth dilution method; format: functional; settings: PAO1
Summary of the method: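 Broth dilution MIC against P. aeruginosa PAO1. Overnight LB cultures (37 °C, 200 rpm) diluted 100-fold to 10^7 CFU/mL. Two-fold dilution series from 200 to 0.1 μg/mL, 24 h at 37 °C. MIC taken as the lowest concentration with no detectable turbidity. Run at least three times.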

Pseudomonas aeruginosa [3] = test: Photodynamic antimicrobial activity against Pseudomonas aeruginosa PA01 assessed as bacterial eradication at 10 uM incubated for 10 min in dark followed by irradiation with 20J/cm2 light by viability count technique; format: functional, organism-based; settings: PAO1
Summary of the method: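 Photoinactivation assay. Overnight cultures were diluted in 10 mM phosphate buffer, pH 7.4, to ~10^6 CFU/mL. Compound was added at 10 μM and held 10 min in the dark, then irradiated at 410 ± 10 nm (20 J/cm2); dark controls were not irradiated. Survivors were counted on LB agar after overnight 37 °C incubation and reported as CFU/mL; at least three independent experiments.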

DU-145 [4] = test: […] against human DU-145 cells assessed as reduction in cell viability by measuring difference in IC50 pretreated for 24 hrs followed by white light irradiation for 1 hr further incubated for 48 hrs in drug free medium by MTT assay; format: functional, cell-based
Summary of the method: (§1)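 Prostate cells were treated for 24 h, irradiated 1 h with white or blue light (dark-kept comparison), then incubated 48 h in drug-free medium.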

DU-145 [5] = test: […] against human DU-145 cells assessed as reduction in cell viability by measuring difference in IC50 pretreated for 24 hrs followed by blue light irradiation for 1 hr further incubated for 48 hrs in drug free medium by MTT assay; format: functional, cell-based; summary of the method: as §1
PC-3 [6] = test: […] against human PC-3 cells assessed as reduction in cell viability by measuring difference in IC50 pretreated for 24 hrs followed by white light irradiation for 1 hr further incubated for 48 hrs in drug free medium by MTT assay; format: functional, cell-based; summary of the method: as §1
PC-3 [7] = test: […] against human PC-3 cells assessed as reduction in cell viability by measuring difference in IC50 pretreated for 24 hrs followed by blue light irradiation for 1 hr further incubated for 48 hrs in drug free medium by MTT assay; format: functional, cell-based; summary of the method: as §1
[8] = Induction of NO production aqueous solution assessed as nitrite level at 80 uM measured after 1 hr of white light irradiation by griess reagent based assay; format: functional
Summary of the method: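 Griess assay. Aqueous compound at 160 μM was mixed 1:1 with Griess reagent, giving 80 μM, in a quartz cuvette. The mix was irradiated with a 300 W tungsten lamp at 40 cm for 15 min, 1 h or 2 h. Absorbance was read at 540 nm and nitrite quantified against a NaNO2 standard curve (5–50 μM).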

HCT-116 = test: Antitumour activity against human HCT-116 cells assessed as cell growth inhibition at 0.1 to 75 uM incubated for 72 hrs by MTT assay; format: functional, cell-based; settings: dose 0.1-75 µM
Summary of the method: (§2)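 MTT viability assay. Cells were plated at line-specific densities and left to attach 24 h, then exposed 72 h at 37 °C to 0.1–75 μM, eight replicates per concentration, with 0.2% DMSO controls. MTT was added for 3 h at 37 °C, formazan dissolved in DMSO and read at 570 nm. IC50 came from nonlinear regression; mean ± ES of 4/5 independent experiments.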

MDA-MB-231 = test: Antitumour activity against human MDA-MB-231 cells assessed as cell growth inhibition at 0.1 to 75 uM incubated for 72 hrs by MTT assay; format: functional, cell-based; settings: dose 0.1-75 µM; summary of the method: as §2
PC-3 [9] = test: Antitumor activity against human PC-3 cells assessed as cell growth inhibition at 0.1 to 75 uM incubated for 72 hrs by MTT assay; format: functional, cell-based; settings: dose 0.1-75 µM; summary of the method: as §2
DU-145 [10] = test: Antitumor activity against human DU-145 cells assessed as cell growth inhibition at 0.1 to 75 uM incubated for 72 hrs by MTT assay; format: functional, cell-based; settings: dose 0.1-75 µM; summary of the method: as §2
PC-3 [11] = test: Antitumor activity against human PC-3 cells assessed as cell growth inhibition incubated for 72 hrs by MTT assay; format: functional, cell-based; settings: PC-3, 72 h; summary of the method: as §2

SMILES | Activity [1] | MIC (Pseudomonas aeruginosa [2]) | Activity (Pseudomonas aeruginosa [3]) | Activity (DU-145 [4]) | Activity (DU-145 [5]) | Activity (PC-3 [6]) | Activity (PC-3 [7]) | Activity [8] | Activity (HCT-116) | Activity (MDA-MB-231) | Activity (PC-3 [9]) | Activity (DU-145 [10]) | IC50 (PC-3 [11])
CCn1cc(C(=O)OC)c(=O)c2cc(F)c(N3CCN(c4ccc([N+](=O)[O-])c(C(F)(F)F)c4)CC3)cc21 | Active | 25 µg/mL |  |  |  |  |  |  |  |  |  |  | 
CCn1cc(C(=O)O)c(=O)c2cc(F)c(N3CCN(CCNc4ccc([N+](=O)[O-])c(C(F)(F)F)c4)CC3)cc21 | Active | 25 µg/mL | inactive | inactive | inactive | inactive | inactive | 0.2 µM |  |  |  |  | 
CCn1cc(C(=O)O)c(=O)c2cc(F)c(N3CCN(c4ccc([N+](=O)[O-])c(C(F)(F)F)c4)CC3)cc21 | Active | 25 µg/mL |  |  |  |  |  | 3.1 µM |  |  |  |  | 
CCn1cc(C(=O)OC)c(=O)c2cc(F)c(N3CCN(CCNc4ccc([N+](=O)[O-])c(C(F)(F)F)c4)CC3)cc21 | Active | 25 µg/mL |  |  |  |  |  |  |  |  |  |  | 
O=C(O)c1cn(C2CC2)c2cc(N3CCN(CCNc4ccc([N+](=O)[O-])c(C(F)(F)F)c4)CC3)c(F)cc2c1=O | Active | 25 µg/mL |  |  |  |  |  | 0.5 µM | Active | Active | Active | Active | 
O=C(O)c1cn(C2CC2)c2cc(N3CCN(CCCNc4ccc([N+](=O)[O-])c(C(F)(F)F)c4)CC3)c(F)cc2c1=O | Active | 25 µg/mL |  | inactive | inactive | inactive | inactive | 6.2 µM | Active | Active | Active | Active | < 3000 nM
COC(=O)c1cn(C2CC2)c2cc(N3CCN(CCCNc4ccc([N+](=O)[O-])c(C(F)(F)F)c4)CC3)c(F)cc2c1=O | Active | 25 µg/mL |  |  |  |  |  |  | Active | Active | Active | Active | 
CCn1cc(C(=O)O)c(=O)c2cc(F)c(N3CCN(CCCNc4ccc([N+](=O)[O-])c(C(F)(F)F)c4)CC3)cc21 | Active | 25 µg/mL |  |  |  |  |  | 1.8 µM |  |  |  |  | 
COC(=O)c1cn(C2CC2)c2cc(N3CCN(c4ccc([N+](=O)[O-])c(C(F)(F)F)c4)CC3)c(F)cc2c1=O | Active | 25 µg/mL |  |  |  |  |  |  | Active | Active | Active | Active | 
O=C(O)c1cn(C2CC2)c2cc(N3CCN(c4ccc([N+](=O)[O-])c(C(F)(F)F)c4)CC3)c(F)cc2c1=O | Active | 25 µg/mL |  |  |  |  |  | 0.6 µM | Active | Active | Active | Active | 
COC(=O)c1cn(C2CC2)c2cc(N3CCN(CCNc4ccc([N+](=O)[O-])c(C(F)(F)F)c4)CC3)c(F)cc2c1=O | Active | 25 µg/mL |  |  |  |  |  |  | Active | Active | Active | Active | 
CCn1cc(C(=O)OC)c(=O)c2cc(F)c(N3CCN(CCCNc4ccc([N+](=O)[O-])c(C(F)(F)F)c4)CC3)cc21 | Active | 25 µg/mL |  |  |  |  |  |  |  |  |  |  | 
